Our source for the Activity values is ChEMBL document CHEMBL4118256, “Second Generation of Mannich Base-Type Derivatives with in Vivo Activity against Trypanosoma cruzi” (J Med Chem, 2018).

Structures are written as SMILES. The source made the active and inactive calls. The calls are words filed in the database; no cut-off is given here.

Data set [1] relates to Mus musculus. As to the kind of experiment: Toxicity in Balb/c mouse assessed as death at 20 mg/kg, po once daily for 5 consecutive days starting from day 10 post infection. Format: organism-based. To be noted: in vivo. In short, it runs like this:
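Female BALB/c mice (8-10 weeks, 20-25 g), groups of six, infected i.p. with 5 x 10^5 Arequipa bloodstream trypomastigotes. Dosing was oral, 20 mg·kg-1 per day for 5 days, given as a 2 mg·mL-1 suspension in 5% DMSO/0.5% hydroxypropyl methylcellulose. Treatment started day 10 pi (acute phase) or day 75 pi (chronic phase). Deaths and body-mass loss were monitored during and after treatment.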

The test system of data set [2] is Mus musculus. Nature of the data set: Toxicity in Balb/c mouse assessed as reduction in body mass at 20 mg/kg, po once daily for 5 consecutive days starting from day 10 post infection relative to control. The data set is classed as organism-based. Also noted: scale not given: the % may be the effect or the level left. To be noted: in vivo.
The subject of data set [3] is Trypanosoma cruzi. As to the kind of experiment: Antitrypanosomal activity against Trypanosoma cruzi MHOM/Pe/2011/Arequipa DTU 5 trypamastigotes infected in Balb/c mouse assessed as reduction in parasitaemia reactivation in adipose tissue at 20 mg/kg, po pretreated once daily for 5 consecutive days starting from day 75 post infection followed by cyclophosphamide-induced immunosuppression on day 100 post infection every 4 days for a maximum of 3 doses measured on day 127 post infection by PCR method. Also noted: scale not given: the % may be the effect or the level left. The data set is classed as functional. The settings on record: pooled result: one value given for 9 cell lines, strains, targets or settings. In short, it runs like this:
(§1)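 Necropsy on day 127 pi after oral treatment and cyclophosphamide immunosuppression. Tissue DNA was amplified by PCR targeting the ~300 bp T. cruzi SOD gene, 200 nM each primer, 30 cycles with 55.5 °C annealing. Products run on 2 % agarose; positive organs counted out of six mice.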

Data set [4] concerns Trypanosoma cruzi. As to the kind of experiment: Antitrypanosomal activity against Trypanosoma cruzi MHOM/Pe/2011/Arequipa DTU 5 trypamastigotes infected in Balb/c mouse assessed as reduction in parasitaemia reactivation in spleen tissue at 20 mg/kg, po pretreated once daily for 5 consecutive days starting from day 10 post infection followed by cyclophosphamide-induced immunosuppression on day 100 post infection every 4 days for a maximum of 3 doses measured on day 127 post infection by PCR method. The data set is classed as functional. Also noted: scale not given: the % may be the effect or the level left.

The subject of data set [5] is Trypanosoma cruzi. As to the kind of experiment: Antitrypanosomal activity against Trypanosoma cruzi MHOM/Pe/2011/Arequipa DTU 5 trypamastigotes infected in Balb/c mouse assessed as reduction in Ig-G level in serum at 20 mg/kg, po pretreated once daily for 5 consecutive days starting from day 75 post infection followed by cyclophosphamide-induced immunosuppression on day 100 post infection every 4 days for a maximum of 3 doses measured on day 127 post infection by ELISA. The data set is classed as functional, organism-based. Put shortly: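 Female BALB/c mice (8-10 weeks, 20-25 g), six per group, infected i.p. with 5 x 10^5 Arequipa bloodstream trypomastigotes. Compound was given orally once daily for 5 days from day 10 or day 75 pi, at 20 mg·kg-1 per day in 5 % DMSO/0.5 % HPMC. Anti-T. cruzi IgG in serum was measured by ELISA with Fe-SOD antigen, read as OD 490 nm.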
(ELISA stands for enzyme-linked immunosorbent assay.)

In data set [6] the test system is Mus musculus. Nature of the data set: Nephrotoxicity in Balb/c mouse infected with Trypanosoma cruzi MHOM/Pe/2011/Arequipa DTU 5 trypamastigotes assessed as decrease in uric acid level in serum at 20 mg/kg, po once daily for 5 consecutive days starting from day 75 post infection measured on day 81 post infection by biochemical analysis relative to control. The settings on record: in vivo. The data set is classed as toxicity, organism-based. The arrangement: scale not given: the % may be the effect or the level left.

The subject of data set [7] is Mus musculus. As to the kind of experiment: Cardiotoxicity in Balb/c mouse infected with Trypanosoma cruzi MHOM/Pe/2011/Arequipa DTU 5 trypamastigotes assessed as decrease in ratio of creatine kinase in muscle to brain at 20 mg/kg, po once daily for 5 consecutive days starting from day 75 post infection measured on day 81 post infection by biochemical analysis relative to control. The data set is classed as toxicity, organism-based. The arrangement: scale not given: the % may be the effect or the level left. To be noted: in vivo. Put shortly:
(§2)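 Serum clinical chemistry in Arequipa-infected female BALB/c mice. Oral 20 mg·kg-1 per day for 5 days, started day 10 or day 75 pi. Samples taken at day 16 pi or day 81 pi, and on necropsy day. Markers: CK-MB and LDH (U/L), AST, ALT and alkaline phosphatase (U/L), total bilirubin. Results scored relative to infected untreated controls; uninfected reference n = 15.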

Data set [8] concerns Mus musculus. Nature of the data set: Hepatotoxicity in Balb/c mouse infected with Trypanosoma cruzi MHOM/Pe/2011/Arequipa DTU 5 trypamastigotes assessed as increase in total bilirubin level at 20 mg/kg, po once daily for 5 consecutive days starting from day 10 post infection measured on day 16 post infection by biochemical analysis relative to control. Format: toxicity, organism-based. To be noted: in vivo.

Data set [9] has as its system Mus musculus. Nature of the data set: Hepatotoxicity in Balb/c mouse infected with Trypanosoma cruzi MHOM/Pe/2011/Arequipa DTU 5 trypamastigotes assessed as increase in total bilirubin level at 20 mg/kg, po once daily for 5 consecutive days starting from day 75 post infection measured on day 81 post infection by biochemical analysis relative to control. The settings on record: in vivo. The data set is classed as toxicity, organism-based.

Data set [10] relates to Mus musculus. Nature of the data set: Hepatotoxicity in Balb/c mouse infected with Trypanosoma cruzi MHOM/Pe/2011/Arequipa DTU 5 trypamastigotes assessed as increase in alkaline phosphatase level at 20 mg/kg, po once daily for 5 consecutive days starting from day 10 post infection measured on day 16 post infection by biochemical analysis relative to control. The settings on record: in vivo. Format: toxicity, organism-based.

Data set [11] has as its system Mus musculus. As to the kind of experiment: Hepatotoxicity in Balb/c mouse infected with Trypanosoma cruzi MHOM/Pe/2011/Arequipa DTU 5 trypamastigotes assessed as change in alkaline phosphatase level at 20 mg/kg, po once daily for 5 consecutive days starting from day 10 post infection measured on day 127 post infection by biochemical analysis relative to control. The data set is classed as toxicity, organism-based. To be noted: in vivo. In short, it runs like this: as §2

Data set [12] relates to Mus musculus. Nature of the data set: Nephrotoxicity in Balb/c mouse infected with Trypanosoma cruzi MHOM/Pe/2011/Arequipa DTU 5 trypamastigotes assessed as decrease in urea level in serum at […], po once daily for 5 consecutive days starting from day 75 post infection measured on day 127 post infection by biochemical analysis relative to control. Format: toxicity, organism-based. Also noted: scale not given: the % may be the effect or the level left. The settings on record: in vivo.

Data set [13] has as its system Mus musculus. As to the kind of experiment: Hepatotoxicity in Balb/c mouse infected with Trypanosoma cruzi MHOM/Pe/2011/Arequipa DTU 5 trypamastigotes assessed as increase in ratio of serum ALT to GPT level at […], po once daily for 5 consecutive days starting from day 10 post infection measured on day 16 post infection by biochemical analysis relative to control. Format: toxicity, organism-based. To be noted: in vivo.

Data set [14] concerns Trypanosoma cruzi. Nature of the data set: Antitrypanosomal activity against Trypanosoma cruzi MHOM/Pe/2011/Arequipa DTU 5 trypamastigotes infected in Balb/c mouse assessed as reduction in parasitaemia reactivation in brain tissue at 100 mg/kg, po pretreated once daily for 5 consecutive days starting from day 75 post infection followed by cyclophosphamide-induced immunosuppression on day 100 post infection every 4 days for a maximum of 3 doses measured on day 127 post infection by PCR method. Format: functional. Also noted: scale not given: the % may be the effect or the level left. In short, it runs like this:
as §1

Data set [15] has as its system Mus musculus. As to the kind of experiment: Hepatotoxicity in Balb/c mouse infected with Trypanosoma cruzi MHOM/Pe/2011/Arequipa DTU 5 trypamastigotes assessed as decrease in ratio of serum ALT to GPT level at […], po once daily for 5 consecutive days starting from day 10 post infection measured on day 127 post infection by biochemical analysis relative to control. The data set is classed as toxicity, organism-based. The arrangement: scale not given: the % may be the effect or the level left. The settings on record: in vivo.

The test system of data set [16] is Mus musculus. As to the kind of experiment: Nephrotoxicity in Balb/c mouse infected with Trypanosoma cruzi MHOM/Pe/2011/Arequipa DTU 5 trypamastigotes assessed as increase in urea level in serum at […], po once daily for 5 consecutive days starting from day 10 post infection measured on day 127 post infection by biochemical analysis relative to control. The data set is classed as toxicity, organism-based. To be noted: in vivo.

The subject of data set [17] is Mus musculus. Nature of the data set: Nephrotoxicity in Balb/c mouse infected with Trypanosoma cruzi MHOM/Pe/2011/Arequipa DTU 5 trypamastigotes assessed as increase in uric acid level in serum at […], po once daily for 5 consecutive days starting from day 75 post infection measured on day 81 post infection by biochemical analysis relative to control. The settings on record: in vivo. Format: toxicity, organism-based.

As to `O=C(Cn1ccnc1[N+](=O)[O-])NCc1ccccc1` [BENZNIDAZOLE], the Activity result in the data set on Mus musculus [1] is on record as “Non-Toxic”; in the data set on Mus musculus [2] it was more than 10%; in the data set on Trypanosoma cruzi [3], 55%; in the data set on Trypanosoma cruzi [4], 33%; in the data set with Mus musculus [6], more than 40%; in the data set with Mus musculus [7], “<= 10%”. The Activity entry in the data set with Mus musculus [8] was “<= 20%”; with Mus musculus [9], “<= 30%”; with Mus musculus [10], “<= 20%”; with Mus musculus [11] it was less than 10%. Moreover, the result in the data set on Trypanosoma cruzi [5] was Active.

Regarding `COc1ccc(C(=O)CCN2CCN(c3ccc([N+](=O)[O-])cc3)CC2)cc1`, the results for the Activity entry in the data set on Mus musculus [12] and in the data set with Mus musculus [13] were “<= 10%” and more than 40%, respectively.

Regarding `COc1ccc(C(=O)CCN2CCN(c3ccc(Cl)cc3)CC2)cc1`, the values for the Activity in the data set with Trypanosoma cruzi [14] and in the data set with Mus musculus [15] were 78% and “<= 10%”, respectively.

Take `COc1ccc(C(=O)CCN2CCN(c3ccc(F)cc3)CC2)cc1`: the Activity result in the data set with Mus musculus [16] and with Mus musculus [17] was “<= 10%” each time.
